TDP2 inh = human TDP2 enzyme inhibitors, primary screen, biochemical, epi absorbance, recombinant enzyme; T5PNP hydrolysis, p-nitrophenol absorbance 415 nm; inhibition, % at 12.8 µM; 0.34% of 370,000 active;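 active = inhibition above the mean of all tested compounds plus 3 SD, set per campaign, cut at about 25% in these data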;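 note: 0% = DMSO with enzyme and 100% = buffer with substrate but no TDP2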
Target sequence (O95551 whole entry, looked up): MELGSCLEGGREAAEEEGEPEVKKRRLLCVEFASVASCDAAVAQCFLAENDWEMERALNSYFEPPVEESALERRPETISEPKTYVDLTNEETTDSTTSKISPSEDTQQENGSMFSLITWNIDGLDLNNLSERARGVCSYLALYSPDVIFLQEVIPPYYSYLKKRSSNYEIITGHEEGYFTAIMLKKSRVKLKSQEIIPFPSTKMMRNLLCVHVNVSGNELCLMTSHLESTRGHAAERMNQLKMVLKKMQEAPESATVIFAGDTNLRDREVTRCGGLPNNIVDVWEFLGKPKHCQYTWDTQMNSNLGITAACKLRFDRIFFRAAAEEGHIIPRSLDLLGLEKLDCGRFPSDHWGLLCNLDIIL
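Assay system: recombinant human TDP2 / Reagent: T5PNP substrate at 5 mM, a TopII-DNA adduct mimic / Measured by: epi absorbance from released p-nitrophenol / Evaluation: % inhibition relative to enzyme-containing and enzyme-free wells / Control set: enzyme-free and DMSO wells / Replicates: each compound tested once, singlicate / Schedule: enzyme reaction with compound for 2 h at 37 °C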
UHRF1 binding = UHRF1 methylated DNA binding inhibitors, primary screen, counter-screen for MBD2 inhibitor project, biochemical, TR-FRET, human UHRF1, single concentration | E3 ubiquitin-protein ligase UHRF1 (Homo sapiens), Q96T88 | UHRF1 binding to methylated oligo | inhibition, % at 4.4 µM | 0.75% of 370,000 active; in the data active = inhibition above about 21%;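 note: UHRF1 SRA domain binding a hemimethylated CpG hairpin DNA probe; 0% = median of test compound wells and 100% = reference inhibitor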
NSD2 inh = NSD2 histone methyltransferase inhibitors, primary screen, biochemical, AlphaScreen, single concentration, set 2. Histone-lysine N-methyltransferase NSD2 (Homo sapiens), O96028. NSD2 peptide methylation, 120 min. inhibition, % at 12.5 µM. 0.54% of 310,000 active; in the data active = inhibition above about 50%
LEDGF integ inh = blockers of LEDGF/p75-dependent integrase strand transfer – biochemical, TR-FRET, high throughput, primary screen; HIV-1 integrase (with human LEDGF/p75); AID 743269, 2014; inhibition, % at 3.7 µM; 0.64% of 370,000 active; TR-FRET IN-LEDGF/p75 DNA integration, Eu/Cy5;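 active = inhibition above the screen-wide mean plus 3 SD, cut at about 13% in these data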;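 note: signal is the Cy5 over europium emission ratio at 671 and 618 nm; 0% = plate median of compound wells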
CASP6 VEID inh = human caspase-6 inhibitors, primary screen, biochemical, VEID-R110 fluorescence, single point, set 2; P55212; AID 686996, 2013; purified caspase-6, Z-VEID-R110 cleavage fluorescence; inhibition, % at 12.5 µM; 0.53% of 350,000 active;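 active = mean inhibition across replicates at least about 35%, with every replicate also reaching that limit, limit read from the data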;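 note: 0% = median of neutral control wells and 100% = no fluorescence left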
Target sequence (P55212 24-179 limits assumed): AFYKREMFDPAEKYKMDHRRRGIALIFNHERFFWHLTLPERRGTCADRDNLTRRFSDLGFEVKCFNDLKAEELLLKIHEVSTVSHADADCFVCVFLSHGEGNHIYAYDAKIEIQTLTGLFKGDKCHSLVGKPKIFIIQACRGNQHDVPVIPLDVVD
Target sequence (P55212 194-293 limits assumed): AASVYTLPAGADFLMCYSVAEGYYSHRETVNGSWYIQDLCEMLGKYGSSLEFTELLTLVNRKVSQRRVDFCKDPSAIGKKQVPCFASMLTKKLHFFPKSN
MBD2 inh = inhibitors of MBD2 binding to methylated DNA, primary screen, biochemical, TR-FRET, DNA-binding domain, human | 0.31% of 370,000 active | AID 686964, 2013 | Methyl-CpG-binding domain protein 2 (Homo sapiens), Q9UBB5 | MBD2 binding to methylated oligonucleotide | inhibition, % at 4.4 µM; in the data active = inhibition above about 13%
Starred values were filed as active, the others as inactive; / = no result given. In the library only some 1.9% were active in any assay of this set; here they are far more common.

SMILES | TDP2 inh | UHRF1 binding | NSD2 inh | LEDGF integ inh | CASP6 VEID inh | MBD2 inh
C[C@H]1CCCCO[C@H](CN(C)C(=O)c2ccccc2)[C@@H](C)CN([C@@H](C)CO)C(=O)c2cc(NS(=O)(=O)c3ccccc3)ccc2O1 | / | / | / | / | 3 | /
Cc1noc(C)c1NC(=O)Nc1ccc2c(c1)CC(=O)N([C@H](C)CO)C[C@H](C)[C@@H](CN(C)Cc1ccc(C(=O)O)cc1)O2 | / | / | / | / | -1 | /
O=C(COC(=O)c1ccc([N+](=O)[O-])o1)Nc1ccc2c(c1)OCO2 | 2 | -5 | 1 | -1 | 4 | 1
CN(C)c1ccc(/C=C/c2ccc3ccccc3[n+]2C)cc1 | -7 | -20 | 44 | -11 | / | -8
Cc1cc(C(=O)Nc2cccc3c2O[C@@H](CN(C)C)[C@H](C)CN([C@H](C)CO)C3=O)n(C)n1 | / | / | / | / | 4 | /
O=C(N[C@H]1CC[C@H](CCNS(=O)(=O)c2ccc(F)cc2)O[C@@H]1CO)C1CC1 | / | / | / | / | 0 | /
Cc1ccc(NC(=O)CNC(=O)N2CC(=O)Nc3ccccc32)cc1F | 9 | 4 | -1 | 0 | -1 | 2
COC(=O)[C@H]1C[C@@]2(O)CN(S(=O)(=O)c3ccc(C)cc3)C[C@@]2(OC(=O)NC2CCCC2)C[C@H]1C(=O)OC | -9 | 24* | / | 3 | -2 | 13
Cc1ncc(CO)c2c1Oc1nc(-c3ccccc3)nc(SCC(=O)Nc3cccc(O)c3)c1C2 | 2 | -2 | 2 | 8 | 3 | 0
O=C(O)C1=C(C(=O)Nc2cc(C(F)(F)F)ccc2Cl)CCCC1 | 4 | 29* | -2 | -3 | 1 | -1
CC(=O)N1CCc2c(sc(NC(=O)Cc3ccccc3)c2C(N)=O)C1 | 1 | -2 | / | -1 | 67* | -2
COc1ccc(/C=C2/SC(=S)N(CC(=O)O)C2=O)cc1OCc1ccc(Cl)cc1 | -2 | -3 | 14 | 11 | 31 | -1
CCOC(=O)c1c(/N=C/N(C)C)sc2c1CCC2 | -2 | 95* | / | -1 | -5 | 4
O=C(COC(=O)/C=C/c1ccco1)Nc1ncc(Cl)cc1Cl | 2 | 8 | 0 | 5 | 44* | -4
CC(C)c1ccc(NC(=O)C2CC(=O)N(C(C)C)C2)cc1 (stereo not drawn) | -2 | 6 | 2 | -2 | / | 5
COc1cccc(C(=O)NN2CC(O)=C(c3nc4ccccc4s3)C2=N)c1 | -7 | -4 | -8 | 2 | -1 | 4
O=C(O)Cc1ccc(N=Nc2c(O)c(C(=O)O)cc3ccccc23)cc1 | 1 | -3 | 39 | 8 | 40* | -15
CCS(=O)(=O)Nc1ccc2c(c1)C(=O)N(C)[C@H]1CC[C@@H](CC(=O)NC)O[C@H]1CO2 | / | / | / | / | 0 | /
CCCc1nc2ccc(C(=O)OC)cn2c1Cc1ccccc1OC | 5 | 23* | / | 4 | 6 | -4
C[C@H](CO)N1C[C@H](C)[C@H](CN(C)C(=O)OCc2ccccc2)OCc2cnnn2CCCC1=O | 8 | 24* | / | -3 | -1 | 4
CCC1=NN2C(=N)/C(=C\c3cccn3-c3ccc(C)cc3C)C(=O)N=C2S1 | 2 | 30* | 24 | 1 | 3 | 1
CO[C@H]1CN(C)C(=O)c2cc(NC(=O)Nc3cccc(F)c3)ccc2OC[C@H](C)N(C(=O)Nc2c(C)noc2C)C[C@H]1C | / | / | / | / | 1 | /
COc1ccc(CCNC(=O)c2c(C)noc2C)cc1 | -5 | -3 | 1 | 0 | 50* | 2
CCOc1cccc(-c2nc3cc(C)ccc3o2)c1 | 14 | 26* | -3 | 11 | / | 11
O=C(/C=C/c1ccco1)NCc1ccc(F)cc1 | -9 | 3 | 3 | 4 | 3 | 7
SMILES | TDP2 inh | UHRF1 binding | NSD2 inh | LEDGF integ inh | CASP6 VEID inh | MBD2 inh
CC(=O)NC1(C(F)(F)F)N=C(c2ccccc2)NC1=O (stereo not drawn) | 3 | 23* | 1 | -1 | / | 3
Cc1[nH]c(C)c(S(=O)(=O)N(Cc2ccccc2)C(C)(C)C)c1C(=O)N1CCCC1 | 10 | 2 | 5 | 0 | 2 | -3
CC1CCN(Cc2nc3c(c(=O)n(C)c(=O)n3C)n2CCCc2ccccc2)CC1 | 2 | 0 | / | 1 | / | 3
C[C@@H]1COc2cc(N3CCCCC3)ccc2S(=O)(=O)N1 | 5 | 22* | / | -1 | 2 | 10
Cc1ccc(C(=O)CCC(=O)N2CCC(C(N)=O)CC2)cc1 | 9 | 29* | 0 | 5 | -7 | -2
O=C(Nc1c(-c2ccccc2)[nH][nH]c1=O)c1ccco1 | 24 | 63* | / | 4 | 1 | 1
COc1ccc(Cc2nnc(SCC(=O)NC3CCCC3)o2)cc1 | 7 | 45* | 0 | 1 | / | 1
CCOC(=O)C1CCCN(Cc2cc(=O)oc3cc(C)c(C(C)C)cc23)C1 (stereo not drawn) | -11 | 26* | -1 | 0 | 4 | -1
C/C(=N\NC(=O)c1cc(O)ccc1O)c1cccc(NC(=O)c2cccc(Cl)c2)c1 | -1 | 20 | 13 | 55* | 39* | -6
C[C@@H]1CN([C@@H](C)CO)C(=O)CCCn2nncc2CO[C@H]1CN(C)C(=O)Nc1cccc2ccccc12 | 2 | 24* | / | 3 | 0 | 8
CCc1noc(C)c1C(=O)NNC(=O)c1nn(C)c(=O)c2ccccc12 | 9 | 30* | 0 | -5 | 2 | 2
CN1c2ccc(Br)cc2[C@H]2[C@H](CCN2C(=O)C2CCOCC2)[C@H]1CO | / | / | / | / | 3 | /
O=C(O)c1cc(-c2ccc(/C=C3/SC(=S)N(Cc4ccccc4)C3=O)o2)ccc1Cl | 3 | 14 | 46 | -1 | 51* | 2
CCCN(C)C[C@H]1OCc2cnnn2CCCC(=O)N([C@H](C)CO)C[C@@H]1C | -2 | 23* | / | 3 | 4 | 13
CCC1CCC(N2CCN(c3ccccc3F)CC2)CC1 (stereo not drawn) | 7 | 5 | 19 | 1 | -6 | 0
COc1ccc(-c2nc3c(c(SCC(=O)Nc4cccc(O)c4)n2)Cc2c(CO)cnc(C)c2O3)cc1 | -10 | -1 | 13 | 14* | -1 | 1
